Reference: the EternaBench riboswitch data

System: MS2 coat protein
Assay: apparent Kd, MS2 coat protein; higher = weaker binding; RNA-MaP array; FMN 200 µM where present
In short: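 The apparent Kd is reported as the median of filtered per-cluster binding-curve fits. To get these curves, designs transcribed by stalled E. coli RNA polymerase on Illumina sequencing-chip clusters were titrated with SNAP-549-labelled MS2 coat protein from 0.7 or 1.5 nM, doubling to 3 µM. Titrations were run without and then with constant ligand in 100 mM Tris-HCl pH 7.5, 80 mM KCl, 4 mM MgCl2, BSA, DTT, yeast tRNA and Tween-20, and green signal was normalised to red-channel RNA signal and control-cluster median Fmax.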

[1] = designed as: ON switch for flavin mononucleotide, no ligand
[2] = ligand present: flavin mononucleotide, designed as: ON switch for flavin mononucleotide
[3] = designed as: OFF switch for flavin mononucleotide, no ligand
[4] = ligand present: flavin mononucleotide, designed as: OFF switch for flavin mononucleotide

Row | Sequence | apparent Kd [1] [nM] | apparent Kd [2] [nM] | apparent Kd [3] [nM] | apparent Kd [4] [nM]
1 | AAAGCAUACCGAGGAUAUUCAUAUAAUAAAUAAACAUGAGGAUCACCCAUGUGGCGAAAGCCUAGGGAGAAGGCGGAAUGCUAA | 197 | 24.6 |  | 
2 | CCCGCAACAUGAGGAUCACCCAUGUAGGAUAUCGCUAUUGUAAUCAUGAAACAUGAUUACAAUAGCGAGAAGGACAUAUGCGGG |  |  | 6.77 | 10.4
3 | UGUUUGCGGCAGGAUAUCCAUCCGCGGUGUGGUGGAGAAGGGCUGACAUGAGGAUCACCCAUGUGCGUCCUGUU |  |  | 23.6 | 27.9
4 | GCUUCACAUGAGGAUCACCCAUGUCUUCGGAGUCGAGGAUAUGGUCACUGUAAACAGUGGCCAGAAGGCGAGGAGC | 54.1 | 35 |  | 
5 | AAACAUGUCCGAGGAUAUCUGGAAACACUUUCAAGAGAAGGCGGACAUGAGGAUCACCCAUGUCUCUCCUCAUCAACUACAAAU |  |  | 8.71 | 49.3
6 | UCCUUGUCCUGAGGAUAUCCGUGGUUACCGAAAGGAGAAGGCAGGACAUGAGGAUCACCCAUGUACCCAGAAAACGUGCAGAGA |  |  | 59.3 | 467
7 | UUUAUGUGAGGAUAUCAGUAGUAAAAAAAUAAAAUUACUACUGAGAAGGCACAUGAGGAUCACCCAUGUACUUC |  |  | 40.2 | 30.5
8 | GCGCUGCGUCAGAAGGGCCGAAAAGAGAAGACGGCAGGAUAUGACAUGAGGAUCACCCAUGUACACGUCGCCGUGGGUGUUGGA |  |  | 57.9 | 65
9 | AGGGUGUCGCUCAAUAACAUGAGGAUCACCCAUGUGCAUUAGAGAAGGGACCCGGGCGCGUGGAGUCAGGAUAUCUAUCUGCCA |  |  | 34.4 | 30
10 | GCGAUUUUGUAAGGAUAUACACCAGUUUCAAGUGUAGAAGGUACUUACAUGAGGAUCACCCAUGUAUACUUGGAUAAUAGUCGC | 17.4 | 17.5 |  | 
11 | AAUAUAAAGAGCUGGUACUCAAUAACAUGAGGAUCACCCAUGUAGGAUAUCAGCACGAUAAGUGCUGAGAAGGACAUCCAGCUC |  |  | 16.6 | 29.4
12 | GUAGAGUAAGGAUAUGGAGAAUAGGAUAGAAUGGUUAGAAUCUAGAAGGUACAUGAGGAUCACCCAUGUAAUGU |  |  | 21.7 | 20.8
13 | AAAACAUGAGGAUCACCCAUGUAAAGAACGGUUAAUAGAUCUGAGGAUAUACUAGAAUUUAGGUAGUAGAAGGCAGUGGGUACA | 35 | 26.2 |  | 
14 | GUAGCAUGAUUAGGAUAUUCAGCGAAUAGAUUGACAUGAGGAUCACCCAUGUGGCGAAAGCCGAGGGAGAAGGGAUGAUGCUAC |  | 47.4 |  | 
15 | CGGGAGAGAGGAUAUGGUGGACAUCACAUGAGGAUCACCCAUGUCUCGAGUGCUCCGUCACCAGAAGGCUCCGUUU |  |  | 109 | 78.7
16 | AGAUAACAUGUAGGAUAUCGAGGCCUGAGGCCUCGAGAAGGACAUGAGGAUCACCCAUGUAGUUGUACUAUGGGAUCACGCACU |  |  | 620 | 186
17 | UACGGGUCAGGAUAUGCGAGAGAGUGGGAAAUAGGAAGGUAGCAGAAGGGACAUGAGGAUCACCCAUGUGAGGC |  |  | 24.3 | 29.5
18 | AAAAGACAUGAGGAUCACCCAUGUAAAGACGUAGGAGGAUAUGUCUUGAAAAAAGACUUGACAGAAGGCCUGUGUC | 26.4 | 19 |  | 
19 | AAUUCACAUGAGGAUCACCCAUGUCAGGAUAUGCUGACGCGGGUUUCGGUGCGUGUUGGCAGAAGGGACAGCUA |  |  | 193 | 204
20 | AAGAGAAGAACUGAGGAUAUCAGGGAUGGUACAUGAGGAUCACCCAUGUUGGCAAGCGAAGAAACUGAGAAGGCAGAGAAGAAGAA | 80.3 | 48.1 |  | 
21 | AAAAAUGGAGGAUAUACAUGAGGAUCACCCAUGUGUGGCUAUACUAUGUGCUCGUCAGGUAGAAGGCCAAAAAA |  |  | 31.2 | 59.2
22 | UCUUAUUGCAAGGAUAUGCAAAUUAUUUUUUAAGCAGAAGGUGCAACAUGAGGAUCACCCAUGUUUCCGGGCAA |  |  | 15.3 | 42.9
23 | CGGGUCUGAGGAUAUCCAUCCUCAUACAUGAGGAUCACCCAUGUUCACCCUUGGGUUCCCGGAGAAGGCAGUUUUC |  |  | 153 | 177
24 | GCGUUGUUGUAGAAGGUACAUGAAUACUUUUAUUACCUCAAGUAACAUGAGGAUCACCCAUGUAGUAAGGAUAUACAUGAACGC | 35.1 | 24.3 |  | 
25 | UUACAUACAAAGGUACAUGAGGAUCACCCAUGUUUAUUGGGAAGAAGGGUAACAGUACUACAUAUAUAGGAUAUUUCACAAAUG | 195 | 144 |  | 
26 | UCAUAUUUACAAGGAUAUCAAUUGAAUAAACAUCGGACAUGAGGAUCACCCAUGUGAAAGUAUGGUGAGAAGGUGUAUUGUCGG | 217 | 154 |  | 
27 | ACUAUAUAUGAGAAGGUGAAGUGGAAACAUGAGGAUCACCCAUGUAAUACGAAGCGUAUUUUUAUCAAGGAUAUCAUAUAUAGA | 10.2 | 8.02 |  | 
28 | AAAAGGUCAGGAUAUACAAAAAAAAAAAAAAAAAAAAAAAAGUAGAAGGGACAUGAGGAUCACCCAUGUGAAAA |  |  | 86.1 | 74
